{"data": "Experimental data pooled from the literature", "note": "Compare with care: the assays were run in different laboratories."}
{"Structure (SMILES)": "NC(=O)c1cccc(-c2cccc(OC(=O)NC3CCCCC3)c2)c1", "assay": "HPLC", "endpoint": "chromatographic logP", "result": 2}
{"Structure (SMILES)": "CCCCCCCC/C=C\\CCCCCCCC(=O)OC[C@](C)(O)C[C@@H]1NC(=O)[C@@H]2Cc3c([nH]c4ccccc34)SC[C@H](NC(=O)[C@@H]([C@H](C)O)NC(=O)[C@H](C)NC1=O)C(=O)N1C[C@@H](O)C[C@H]1C(=O)N[C@@H](C)C(=O)N2", "endpoint": "logP", "result": 1.7}
{"Structure (SMILES)": "C[C@]12CC[C@H](O)CC1=CC[C@@H]1[C@@H]2CC[C@]2(C)C(n3cnc4ccccc43)=CC[C@@H]12.Cl", "system": "mouse, plasma", "conditions": "intravenous, 1 mg/kg", "endpoint": "half-life", "result": "1.02 h"}
{"Structure (SMILES)": "O=C(NCCCCCn1ccc2ccc(F)cc21)Oc1cccc2[nH]ccc12", "assay": "HPLC", "endpoint": "chromatographic logP", "result": 3.5}
{"Structure (SMILES)": "NCC(=O)Nc1ccc(-n2nc(C(F)(F)F)cc2-c2ccc3c(ccc4ccccc43)c2)cc1", "system": "mouse, plasma", "conditions": "oral, 80 mg/kg, single dose", "endpoint": "half-life", "result": "22 h"}
{"Structure (SMILES)": "CC[C@H]1CN2CC[C@H]1C[C@@H]2[C@@H](O)c1ccnc2ccc(OC)cc12", "system": "water", "endpoint": "logP", "result": 3.43}
{"Structure (SMILES)": "CCN(CC)CCCC[C@H](NC(=O)[C@H](CC(C)C)NC(=O)[C@H](C)NC(=O)[C@H](Cc1ccccc1)NC(=O)c1ccc(C(C)(C)C)cc1)C(=O)N[C@@H](CO)C(=O)OC", "system": "male Swiss mouse, blood", "conditions": "intravenous, 3 mg/kg", "endpoint": "half-life", "result": "0.09 h"}
{"Structure (SMILES)": "O=C(O)c1ccc(OC(=O)N2CCC(CCn3ccc4ccc(F)cc43)CC2)cc1", "assay": "HPLC", "endpoint": "chromatographic logP", "result": 3.6}
{"Structure (SMILES)": "Nc1nc(-c2ccccc2)nc2[nH]nc(Nc3ccc(C(F)(F)F)cc3)c12", "system": "mouse, plasma", "conditions": "oral, 100 mg/kg, 6 h", "endpoint": "concentration", "result": "0.802 µg/mL"}
{"Structure (SMILES)": "CN[C@H](CC(C)C)C(=O)N[C@H]1C(=O)N[C@@H](CC(N)=O)C(=O)N[C@H]2C(=O)NC3C(=O)N[C@H](C(=O)N[C@H](C(=O)NCCC[N+](C)(C)C)c4cc(O)cc(O)c4-c4cc3ccc4O)[C@H](O)c3ccc(c(Cl)c3)Oc3cc2cc(c3OC2OC(CO)C(O)[C@H](O)[C@@H]2O[C@H]2CC(C)(NCc3ccc(-c4ccc(Cl)cc4)cc3)[C@H](O)[C@H](C)O2)Oc2ccc(cc2Cl)[C@H]1O (some centres unmarked)", "system": "mouse, plasma", "conditions": "intravenous, 50 mg/kg", "endpoint": "half-life", "result": "6.2 h"}
{"Structure (SMILES)": "O=C(NCCCCCn1ccc2ccc(F)cc21)Oc1cccnc1", "assay": "HPLC", "endpoint": "chromatographic logP", "result": 2.6}
{"Structure (SMILES)": "Cc1cc(C)nc(Nc2ncc(C(=O)NCCc3c(C)[nH]c4ccccc34)cn2)c1", "assay": "metabolic stability", "system": "cynomolgus monkey, hepatocytes", "conditions": "1 µM", "endpoint": "half-life", "result": "0.267 h"}
{"Structure (SMILES)": "CC(C)[C@H]1C(=O)N[C@@H](CCCN=C(N)N)C(=O)NCC(=O)N[C@@H](CC(=O)O)C(=O)N[C@H](Cc2ccccc2)C(=O)N1C", "endpoint": "logP", "result": -2}
{"Structure (SMILES)": "N=c1c2c(-c3ccccc3)c(-c3ccccc3)n(Cc3ccccc3)c2ncn1[C@H]1CC[C@H](O)CC1", "system": "female minipig, plasma", "conditions": "oral, 2.5 mg/kg, single dose", "endpoint": "half-life", "result": "98.4 h"}
{"Structure (SMILES)": "O=C(OC(C(F)(F)F)C(F)(F)F)N1CCN(Cc2ccc(C(F)(F)F)cc2N2CCCC2)CC1", "assay": "HPLC", "endpoint": "chromatographic logP", "result": 7.4}
{"Structure (SMILES)": "C=C[C@H]1C[N@@]2CC[C@H]1C[C@@H]2[C@@H](O)c1ccnc2ccccc12", "system": "water", "endpoint": "logP", "result": 2.82}
{"Structure (SMILES)": "C[C@]12CC[C@H](n3ccnc3)CC1=CC[C@@H]1[C@@H]2CC[C@]2(C)C(n3cnc4ccccc43)=CC[C@@H]12.Cl.Cl", "system": "male CD-1 mouse, plasma", "conditions": "intravenous, 1 mg/kg", "endpoint": "half-life", "result": "17.5 h"}
